Key:
[1] = Toxicity in ip dose mouse assessed as mortality; type: organism-based; details: in vivo
Outline: (§1)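 In mice, LD50 is the dose causing 50% mortality. ED50 is the dose protecting 50% of mice against pentylenetetrazole-induced seizures. Therapeutic index = LD50/ED50.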

Mus musculus [2] = assay: Anticonvulsant activity in ip dosed mouse assessed as protection against pentylenetetrazol-induced seizure administered 30 min prior to pentylenetetrazol-challenge measured after 60 mins; type: functional
Outline: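 Mice received several doses for quantification. ED50 taken as the dose protecting 50% of mice against pentylenetetrazol-induced seizures.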

Mus musculus [3] = assay: Anticonvulsant activity in mouse assessed as protection against pentylenetetrazol-induced seizure at 1.5 mmol/kg, ip administered 30 min prior to pentylenetetrazol-challenge measured after 60 mins relative to control; type: functional
Mus musculus [4] = assay: Anticonvulsant activity in mouse assessed as protection against picrotoxin-induced seizure at 1.5 mmol/kg, ip administered 30 min prior to picrotoxin-challenge measured after 60 mins relative to control; type: functional
Mus musculus [5] = assay: Anticonvulsant activity in mouse assessed as protection against strychnine-induced seizure at 1.5 mmol/kg, ip administered 30 min prior to strychnine-challenge measured after 60 mins relative to control; type: functional
Mus musculus [6] = assay: Anticonvulsant activity in mouse assessed as protection against maximal electroshock-induced seizure at 1.5 mmol/kg, ip administered 30 min prior to maximal electroshock-challenge measured after 60 mins relative to control; type: functional
[7] = Neurotoxicity in ip dosed mouse assessed as impaired motor coordination administered 30 mins prior to test by chimney test; type: toxicity, organism-based; details: in vivo
Outline: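 Mice, Chimney test. TD50 is the dose that produces minimal neurological toxicity (impaired motor coordination) in 50% of animals, estimated from testing at several doses.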

Mus musculus [8] = species: Mus musculus; assay: Protective index, ratio of TD50 for mouse to ED50 for pentylenetetrazol-induced seizure in mouse; type: functional
Outline: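 Mice. Index is TD50/ED50. TD50 is the dose causing minimal neurological toxicity in 50% of mice in the Chimney test. ED50 is the dose protecting 50% of mice against pentylenetetrazole-induced seizures. Both are estimated from testing at several doses.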

Mus musculus [9] = assay: Anticonvulsant activity in mouse assessed as protection against strychnine-induced seizure at 1.4 mmol/kg, ip administered 30 min prior to strychnine-challenge measured after 60 mins relative to control; type: functional
[10] = Therapeutic index, ratio of LD50 for mouse to ED50 for pentylenetetrazol-induced seizure in mouse; type: organism-based; details: in vivo, read-out: Ratio LD50/ED50; outline: as §1
Mus musculus [11] = assay: Anticonvulsant activity in mouse assessed as protection against picrotoxin-induced seizure at 1.4 mmol/kg, ip administered 30 min prior to picrotoxin-challenge measured after 60 mins relative to control; type: functional
Mus musculus [12] = assay: Anticonvulsant activity in mouse assessed as protection against maximal electroshock-induced seizure at 1.4 mmol/kg, ip administered 30 min prior to maximal electroshock-challenge measured after 60 mins relative to control; type: functional
Mus musculus [13] = assay: Anticonvulsant activity in mouse assessed as protection against pentylenetetrazol-induced seizure at 1.4 mmol/kg, ip administered 30 min prior to pentylenetetrazol-challenge measured after 60 mins relative to control; type: functional

SMILES | LD50 [1] | ED50 (Mus musculus [2]) | Activity (Mus musculus [3]) | Activity (Mus musculus [4]) | Activity (Mus musculus [5]) | Activity (Mus musculus [6]) | TD50 at 0.5 h [7] | Ratio TD50/ED50 (Mus musculus [8]) | Activity (Mus musculus [9]) | selectivity ratio [10] | Activity (Mus musculus [11]) | Activity (Mus musculus [12]) | Activity (Mus musculus [13])
CCCC(CCC)C(=O)[O-].[Na+] [VALPROATE SODIUM] | 3000 µmol/kg | 1500 µmol/kg | 100% | 100% | 100% | 100% | 2700 µmol/kg |  |  |  |  |  | 
Cc1ccccc1-n1c(C)nc2ccccc2c1=O [METHAQUALONE] | 2000 µmol/kg | 1400 µmol/kg |  |  |  |  | 1600 µmol/kg | 1.14 | 0% | 1.4 | 50% | 100% | 100%
